Measurements reported in ChEMBL document CHEMBL4842356, “Discovery, optimization, and target identification of novel coumarin derivatives as HIV-1 reverse transcriptase-associated ribonuclease H inhibitors” (Eur J Med Chem, 2021).

Assays:
[1] = tested on: Human immunodeficiency virus 1; assay: Antiviral activity against wild type HIV1 3B infected in human MT4 cells assessed as protection against virus-induced cytopathic effect incubated for 5 days by MTT assay; assay type: functional, organism-based; settings: Human immunodeficiency virus 1, 3B, MT4, 120 h
In short: (§1)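 MT-4 cells (exponentially growing, resuspended at 6 × 10⁵ cells/mL) were seeded onto serial five-fold compound dilutions and infected with 100–300 CCID₅₀ virus stock, or given medium only (mock). Viability was read by MTT at 540 and 690 nm five days after infection, using the median OD of three wells. EC₅₀ is 50% protection from viral cytopathicity. CC₅₀ is 50% loss of viability in mock-infected cells.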

[2] = tested on: Human immunodeficiency virus 1; assay: Antiviral activity against HIV1 L1001 infected in human MT4 cells assessed as protection against virus-induced cytopathic effect incubated for 5 days by MTT assay; assay type: functional, organism-based; settings: Human immunodeficiency virus 1, L1001, MT4, 120 h
In short: (§2)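 MT-4 cells (exponentially growing, resuspended at 6 × 10⁵ cells/mL) exposed to serial five-fold compound dilutions, then infected with mutant HIV-1 stock at 100–300 CCID₅₀; mock-infected wells run in parallel for cytotoxicity. Viability read by MTT at 540 and 690 nm on day 5. Median OD of three wells used; EC₅₀ is the concentration giving 50% protection from viral cytopathicity.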

[3] = tested on: Human immunodeficiency virus 2; assay: Antiviral activity against HIV2 ROD infected in human MT4 cells assessed as protection against virus-induced cytopathic effect incubated for 5 days by MTT assay; settings: Human immunodeficiency virus 2, ISOLATE ROD, MT4, 120 h
[4] = tested on: Human immunodeficiency virus 1; assay: Antiviral activity against HIV1 harboring reverse transcriptase Y181C mutant infected in human MT4 cells assessed as protection against virus-induced cytopathic effect incubated for 5 days by MTT assay; assay type: functional, organism-based; settings: Human immunodeficiency virus 1, MT4, 120 h; in short: as §2
[5] = tested on: Human immunodeficiency virus 1; assay: Antiviral activity against HIV1 harboring reverse transcriptase Y188L mutant infected in human MT4 cells assessed as protection against virus-induced cytopathic effect incubated for 5 days by MTT assay; assay type: functional, organism-based; settings: Human immunodeficiency virus 1, MT4, 120 h; in short: as §2
[6] = target: Human immunodeficiency virus type 1 reverse transcriptase (Human immunodeficiency virus 1, UniProt Q72547); assay: Inhibition of wild type HIV1 Reverse transcriptase RNase H expressed in Escherichia coli using 5'-UUUUUUUUUAGGAUACAUAUGGUUAAAGU-3' oligonucleotide as substrate and DNA21P as primer in presence of [gamma32P]-ATP by PAGE analysis
In short: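 Wild-type HIV-1 BH10 RT was expressed in E. coli and purified. RNase H activity was measured on a 31-nt RNA, 5′-³²P-labelled, annealed to a 21-nt DNA (31T/21P). Cleaved substrate was quantified without inhibitor (5% DMSO) and with compound over 0.2–100 µM. IC₅₀ values were taken from dose-response curves.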

[7] = tested on: Human immunodeficiency virus 1; assay: Antiviral activity against HIV1 harboring reverse transcriptase K103N mutant infected in human MT4 cells assessed as protection against virus-induced cytopathic effect incubated for 5 days by MTT assay; assay type: functional, organism-based; settings: Human immunodeficiency virus 1, MT4, 120 h; in short: as §2
MT4 = assay: Cytotoxicity against mock-infected human MT4 cells assessed as reduction in cell viability measured after 5 days by MTT assay; assay type: functional; settings: MT4, 120 h, time 5 day; in short: as §1
[8] = tested on: Human immunodeficiency virus 1; assay: Antiviral activity against HIV1 harboring reverse transcriptase E138K mutant infected in human MT4 cells assessed as protection against virus-induced cytopathic effect incubated for 5 days by MTT assay; assay type: functional, organism-based; settings: Human immunodeficiency virus 1, MT4, 120 h
[9] = tested on: Human immunodeficiency virus 1; assay: Antiviral activity against HIV1 harboring reverse transcriptase V106A/F227 mutant infected in human MT4 cells assessed as protection against virus-induced cytopathic effect incubated for 5 days by MTT assay; assay type: functional, organism-based; settings: Human immunodeficiency virus 1, MT4, 120 h; in short: as §2
[10] = tested on: Human immunodeficiency virus 1; assay: Antiviral activity against HIV1 RES056 infected in human MT4 cells assessed as protection against virus-induced cytopathic effect incubated for 5 days by MTT assay; assay type: functional, organism-based; settings: Human immunodeficiency virus 1, RES056, MT4, 120 h; in short: as §1

SMILES | EC50 [1] [µM] | EC50 [2] [µM] | EC50 [3] [µM] | EC50 [4] [µM] | EC50 [5] [µM] | IC50 [6] [µM] | EC50 [7] [µM] | CC50 (MT4) [µM] | EC50 [8] [µM] | EC50 [9] [µM] | EC50 [10] [µM]
COC(=O)c1cc(NC(=O)c2cc3cc([N+](=O)[O-])c(O)c(O)c3oc2=O)ccc1O | 3.94 | 16.5 | 169 | 22.4 | 44.3 | 12.3 | 5.62 | > 300 | 22.5 | 101 | 
Cc1ccnc2c1NC(=O)c1cccnc1N2C1CC1 [NEVIRAPINE] | 1.9 | 0.7 |  |  | > 2.97 |  | 2.85 | > 15 |  | > 5.78 | > 15
